Test results reported in ChEMBL document CHEMBL5724801, “EUbOPEN Chemogenomics Library - Multiplex” (2024).
Values joined by “and” are separate entries in the source; they are usually repeats but may differ in a detail not shown here. Identical values can stand only once.

System: HEK-293T
Test: Multiplex assay against HEK293T
Assay type: toxicity, cell-based
Settings: human
Summary of the method: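 Values for tubulin, mitochondrial-mass and membrane-permeability phenotypes are per cents of cells with healthy nuclei. These cells were identified by CellPathfinder machine-learning gating of live cells that had been stained at seeding with Hoechst33342, BioTracker Green Microtubule Cytoskeleton Dye, MitoTracker Red and Annexin V Alexa Fluor 680 and imaged on a CQ1 microscope at 37°C and 5% CO2 after compound addition. The gating first set Hoechst high-intensity objects apart from normal cells, then split normal cells into healthy, pyknosed or fragmented nuclei, and pyknosed cells into mitotic or apoptotic.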

[1] = 12 h, 1 µM, compound concentration 1 uM
[2] = 12 h, 10 µM, compound concentration 10 uM
[3] = 24 h, 1 µM, compound concentration 1 uM
[4] = 24 h, 10 µM, compound concentration 10 uM
[5] = 48 h, 1 µM, compound concentration 1 uM
[6] = 48 h, 10 µM, compound concentration 10 uM

SMILES: Cc1noc(C)c1-c1cnc2c(-c3ccc(C(=O)O)cc3)cn([C@@H](C)c3ccccn3)c2c1 [PLX-51107]
- Population Apoptotic (%) [1]: 5.67% and 10.17%
- Population Fragmented Nuclei (%) [1]: 1.66% and 3.31%
- Population Hoechst High Intensity Objects (%) [1]: 0%
- Population Membrane Permeable-Phenotype (%) [1]: 0% and 7.14%
- Population Mitotic Cells (%) [1]: 94.33% and 89.83%
- Population Normal (%) [1]: 100%
- Population Pyknosed Nuclei (%) [1]: 40.33% and 78.15%
- Population Tubulin-Different-Phenotype (%) [1]: 2.51% and 7.14%
- Population Apoptotic (%) [2]: 13.75% and 7.84%
- Population Healthy Nuclei (%) [2]: 45.95% and 25.98%
- Population Hoechst High Intensity Objects (%) [2]: 0%
- Population Membrane Permeable-Phenotype (%) [2]: 0%
- Population Mitotic Cells (%) [2]: 86.25% and 92.16%
- Population Normal (%) [2]: 100%
- Population Pyknosed Nuclei (%) [2]: 51.78% and 54.45%
- Population Tubulin-Different-Phenotype (%) [2]: 4.23% and 5.48%
- Total Cell Count [2]: 309 and 281
- Population Apoptotic (%) [3]: 9.2% and 11.02%
- Population Fragmented Nuclei (%) [3]: 1.19% and 0.87%
- Population Healthy Nuclei (%) [3]: 75.73% and 43.91%
- Population Hoechst High Intensity Objects (%) [3]: 0%
- Population Membrane Permeable-Phenotype (%) [3]: 0%
- Population Mitochondria Different-Phenotype (%) [3]: 7.18% and 2.97%
- Population Mitotic Cells (%) [3]: 90.8% and 88.98%
- Population Normal (%) [3]: 100%
- Population Pyknosed Nuclei (%) [3]: 23.08% and 55.22%
- Population Tubulin-Different-Phenotype (%) [3]: 0.7% and 3.96%
- Population Apoptotic (%) [4]: 10.67% and 13.49%
- Population Healthy Nuclei (%) [4]: 62.01% and 40.13%
- Population Hoechst High Intensity Objects (%) [4]: 0%
- Population Membrane Permeable-Phenotype (%) [4]: 0% and 0.81%
- Population Mitochondria Different-Phenotype (%) [4]: 8.3% and 4.84%
- Population Mitotic Cells (%) [4]: 89.33% and 86.51%
- Population Normal (%) [4]: 100%
- Population Pyknosed Nuclei (%) [4]: 36.76% and 40.78%
- Population Tubulin-Different-Phenotype (%) [4]: 0% and 5.65%
- Total Cell Count [4]: 408 and 309
- Population Fragmented Nuclei (%) [5]: 6.3% and 3.02%
- Population Healthy Nuclei (%) [5]: 84.08% and 65.66%
- Population Hoechst High Intensity Objects (%) [5]: 0.14% and 0%
- Population Membrane Permeable-Phenotype (%) [5]: 0.33% and 1.15%
- Population Mitochondria Different-Phenotype (%) [5]: 5.35% and 6.9%
- Population Mitotic Cells (%) [5]: 94.96% and 79.52%
- Population Normal (%) [5]: 99.86% and 100%
- Population Tubulin-Different-Phenotype (%) [5]: 0.33% and 2.87%
- Population Healthy Nuclei (%) [6]: 78.62% and 47.53%
- Population Hoechst High Intensity Objects (%) [6]: 0%
- Population Membrane Permeable-Phenotype (%) [6]: 0.21% and 0.65%
- Population Mitochondria Different-Phenotype (%) [6]: 10.49% and 12.34%
- Population Mitotic Cells (%) [6]: 95.33% and 80.87%
- Population Normal (%) [6]: 100%
- Population Pyknosed Nuclei (%) [6]: 18.01% and 35.49%
- Population Tubulin-Different-Phenotype (%) [6]: 0.43% and 6.49%
- Total Cell Count [6]: 594 and 324

SMILES: Cl.c1ccc2c(c1)CCC[C@H]2Nc1nc2ccccc2[nH]1
- Population Apoptotic (%) [1]: 12.41% and 9.85%
- Population Fragmented Nuclei (%) [1]: 1.91% and 2.52%
- Population Hoechst High Intensity Objects (%) [1]: 0.95% and 0.62%
- Population Membrane Permeable-Phenotype (%) [1]: 0.58% and 0%
- Population Mitotic Cells (%) [1]: 87.59% and 90.15%
- Population Normal (%) [1]: 99.05% and 99.38%
- Population Pyknosed Nuclei (%) [1]: 43.63% and 83.02%
- Total Cell Count [1]: 317 and 160
- Population Apoptotic (%) [2]: 7.19% and 13.79%
- Population Fragmented Nuclei (%) [2]: 2.56% and 5.8%
- Population Hoechst High Intensity Objects (%) [2]: 0.57% and 0%
- Population Membrane Permeable-Phenotype (%) [2]: 0%
- Population Mitotic Cells (%) [2]: 92.81% and 86.21%
- Population Normal (%) [2]: 99.43% and 100%
- Population Pyknosed Nuclei (%) [2]: 47.58% and 84.06%
- Total Cell Count [2]: 353 and 138
- Population Apoptotic (%) [3]: 15.19% and 12.5%
- Population Fragmented Nuclei (%) [3]: 2.28% and 0.59%
- Population Healthy Nuclei (%) [3]: 64.94% and 28.82%
- Population Hoechst High Intensity Objects (%) [3]: 0%
- Population Membrane Permeable-Phenotype (%) [3]: 1.6% and 2.04%
- Population Mitotic Cells (%) [3]: 84.81% and 87.5%
- Population Normal (%) [3]: 100%
- Population Pyknosed Nuclei (%) [3]: 32.78% and 70.59%
- Population Tubulin-Different-Phenotype (%) [3]: 15.97% and 10.2%
- Total Cell Count [3]: 482 and 170
- Population Apoptotic (%) [4]: 10.9% and 23.53%
- Population Fragmented Nuclei (%) [4]: 2.57% and 5.7%
- Population Hoechst High Intensity Objects (%) [4]: 0%
- Population Membrane Permeable-Phenotype (%) [4]: 2.68% and 0%
- Population Mitochondria Different-Phenotype (%) [4]: 18.75% and 10%
- Population Mitotic Cells (%) [4]: 89.1% and 76.47%
- Population Normal (%) [4]: 100%
- Population Pyknosed Nuclei (%) [4]: 30.89% and 75.32%
- Population Tubulin-Different-Phenotype (%) [4]: 23.81% and 10%
- Population Apoptotic (%) [5]: 8.15% and 21.05%
- Population Fragmented Nuclei (%) [5]: 2.18% and 2.63%
- Population Healthy Nuclei (%) [5]: 84.41% and 64.04%
- Population Hoechst High Intensity Objects (%) [5]: 0% and 0.44%
- Population Membrane Permeable-Phenotype (%) [5]: 3.88% and 2.74%
- Population Mitochondria Different-Phenotype (%) [5]: 18.59% and 17.81%
- Population Mitotic Cells (%) [5]: 91.85% and 78.95%
- Population Normal (%) [5]: 100% and 99.56%
- Population Pyknosed Nuclei (%) [5]: 13.41% and 33.33%
- Population Fragmented Nuclei (%) [6]: 2.01% and 3.85%
- Population Healthy Nuclei (%) [6]: 79.3% and 55.49%
- Population Hoechst High Intensity Objects (%) [6]: 0.32% and 0%
- Population Membrane Permeable-Phenotype (%) [6]: 5.99% and 1.98%
- Population Mitochondria Different-Phenotype (%) [6]: 26.23% and 33.66%
- Population Mitotic Cells (%) [6]: 94.35% and 78.38%
- Population Normal (%) [6]: 99.68% and 100%
- Population Pyknosed Nuclei (%) [6]: 18.69% and 40.66%
